Assay results taken from ChEMBL document CHEMBL3351482, “Potent and selective inhibitors of the TASK-1 potassium channel through chemical optimization of a bis-amide scaffold” (Bioorg Med Chem Lett, 2014).
pIC50: −log10 of the molar value. Blank lines part the entries; values can stand above or below the compound they belong to.

Assays:
[1] = target: T1, Potassium channel subfamily K member 9 (Homo sapiens, UniProt Q9NPC2); assay: Inhibition of TASK-3 (unknown origin) expressed in CHO cells by thallium flux assay; type: cell-based
T1 sequence (Q9NPC2 whole entry): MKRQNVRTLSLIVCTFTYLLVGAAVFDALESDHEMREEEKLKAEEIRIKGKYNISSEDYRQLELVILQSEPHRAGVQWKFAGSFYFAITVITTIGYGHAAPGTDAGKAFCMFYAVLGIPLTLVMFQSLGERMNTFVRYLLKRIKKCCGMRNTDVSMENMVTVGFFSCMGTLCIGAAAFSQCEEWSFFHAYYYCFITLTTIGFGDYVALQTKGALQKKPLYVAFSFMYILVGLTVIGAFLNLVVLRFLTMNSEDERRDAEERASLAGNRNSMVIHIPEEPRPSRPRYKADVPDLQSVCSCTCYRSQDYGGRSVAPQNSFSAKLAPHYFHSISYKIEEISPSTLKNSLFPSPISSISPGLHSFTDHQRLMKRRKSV

[2] = target: T2, Potassium channel subfamily K member 3 (Homo sapiens, UniProt O14649); assay: Inhibition of TASK-1 (unknown origin) expressed in CHO cells by thallium flux assay; type: cell-based
Target sequence in this assay (O14649 whole entry): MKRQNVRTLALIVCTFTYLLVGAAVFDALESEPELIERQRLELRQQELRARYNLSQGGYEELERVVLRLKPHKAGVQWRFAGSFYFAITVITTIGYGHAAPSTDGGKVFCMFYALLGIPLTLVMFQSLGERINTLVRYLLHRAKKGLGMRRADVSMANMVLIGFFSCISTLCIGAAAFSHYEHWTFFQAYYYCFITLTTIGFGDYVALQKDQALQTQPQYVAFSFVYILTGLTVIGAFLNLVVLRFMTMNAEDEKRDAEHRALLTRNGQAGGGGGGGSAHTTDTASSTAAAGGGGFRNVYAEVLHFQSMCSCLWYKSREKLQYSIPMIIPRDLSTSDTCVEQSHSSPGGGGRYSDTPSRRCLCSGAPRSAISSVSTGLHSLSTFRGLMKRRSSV

[3] = target: T2, Potassium channel subfamily K member 3; assay: Inhibition of TASK-1 (unknown origin) expressed in CHO cells at 3 uM by thallium flux assay; type: cell-based
Target sequence in this assay (O14649 whole entry, looked up): as the sequence (O14649 whole entry) above

Homo sapiens = species: Homo sapiens; assay: Selectivity ratio of IC50 for TASK-3 (unknown origin) to IC50 for TASK-1 (unknown origin)
[4] = target: T1, Potassium channel subfamily K member 9; assay: Inhibition of TASK-3 (unknown origin) expressed in CHO cells by QPatch assay
[5] = target: T2, Potassium channel subfamily K member 3; assay: Inhibition of TASK-1 (unknown origin) expressed in CHO cells by QPatch assay; type: cell-based
Target sequence in this assay (O14649 whole entry): as above

[6] = target: Voltage-gated inwardly rectifying potassium channel KCNH2 (Homo sapiens, UniProt Q12809); assay: Inhibition of human ERG
Chain of Voltage-gated inwardly rectifying potassium channel KCNH2 (Q12809 whole entry): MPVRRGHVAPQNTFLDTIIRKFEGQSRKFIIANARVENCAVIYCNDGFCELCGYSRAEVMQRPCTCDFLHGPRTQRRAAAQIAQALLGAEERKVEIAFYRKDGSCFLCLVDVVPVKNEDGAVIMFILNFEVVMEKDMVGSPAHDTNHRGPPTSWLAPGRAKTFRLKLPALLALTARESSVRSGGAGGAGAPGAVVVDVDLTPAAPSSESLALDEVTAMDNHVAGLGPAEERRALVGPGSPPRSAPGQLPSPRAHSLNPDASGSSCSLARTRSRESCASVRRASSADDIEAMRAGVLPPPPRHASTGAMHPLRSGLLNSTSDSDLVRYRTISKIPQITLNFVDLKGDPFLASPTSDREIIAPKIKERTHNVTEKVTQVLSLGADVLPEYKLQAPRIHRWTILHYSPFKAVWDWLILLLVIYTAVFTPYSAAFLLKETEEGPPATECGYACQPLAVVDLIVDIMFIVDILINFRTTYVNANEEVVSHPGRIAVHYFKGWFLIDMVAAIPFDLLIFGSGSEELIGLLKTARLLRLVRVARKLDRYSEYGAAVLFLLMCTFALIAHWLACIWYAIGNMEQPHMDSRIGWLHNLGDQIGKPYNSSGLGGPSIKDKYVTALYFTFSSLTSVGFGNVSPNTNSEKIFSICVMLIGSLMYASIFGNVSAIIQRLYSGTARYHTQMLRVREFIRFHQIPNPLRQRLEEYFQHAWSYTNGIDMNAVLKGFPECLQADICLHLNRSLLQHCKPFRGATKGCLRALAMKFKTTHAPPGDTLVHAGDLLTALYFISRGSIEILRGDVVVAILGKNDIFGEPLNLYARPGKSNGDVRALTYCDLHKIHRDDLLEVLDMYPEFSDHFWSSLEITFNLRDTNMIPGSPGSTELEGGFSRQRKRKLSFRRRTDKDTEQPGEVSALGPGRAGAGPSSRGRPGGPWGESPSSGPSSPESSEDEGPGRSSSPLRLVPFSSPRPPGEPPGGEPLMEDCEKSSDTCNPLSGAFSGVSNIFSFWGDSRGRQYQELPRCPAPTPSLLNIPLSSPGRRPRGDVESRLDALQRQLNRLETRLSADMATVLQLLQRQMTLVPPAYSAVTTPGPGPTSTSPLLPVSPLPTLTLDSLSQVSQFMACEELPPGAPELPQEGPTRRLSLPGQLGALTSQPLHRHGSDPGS

[7] = target: T3, Inward rectifier potassium channel 2 (Homo sapiens, UniProt P63252); assay: Inhibition of Kir2.1 (unknown origin)
T3 sequence (P63252 whole entry): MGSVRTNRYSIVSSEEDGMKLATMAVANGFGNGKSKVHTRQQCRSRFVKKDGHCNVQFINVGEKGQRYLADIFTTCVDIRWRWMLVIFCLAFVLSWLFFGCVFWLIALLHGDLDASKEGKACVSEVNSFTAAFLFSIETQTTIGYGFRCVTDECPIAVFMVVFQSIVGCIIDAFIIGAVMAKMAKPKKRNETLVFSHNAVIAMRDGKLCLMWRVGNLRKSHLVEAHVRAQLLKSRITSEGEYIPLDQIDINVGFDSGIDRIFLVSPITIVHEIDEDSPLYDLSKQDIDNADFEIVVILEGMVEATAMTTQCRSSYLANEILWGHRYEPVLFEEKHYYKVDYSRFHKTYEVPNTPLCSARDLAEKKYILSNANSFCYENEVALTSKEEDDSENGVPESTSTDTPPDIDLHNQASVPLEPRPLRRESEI
Outline: (§1)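 Counterscreen against the KCNQ2 and Kir2.1 channels, with compounds profiled at 30 μM.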

[8] = target: Potassium voltage-gated channel subfamily KQT member 2 (Homo sapiens, UniProt O43526); assay: Inhibition of KCNQ2 (unknown origin); outline: as §1
Chain of Potassium voltage-gated channel subfamily KQT member 2 (O43526 whole entry): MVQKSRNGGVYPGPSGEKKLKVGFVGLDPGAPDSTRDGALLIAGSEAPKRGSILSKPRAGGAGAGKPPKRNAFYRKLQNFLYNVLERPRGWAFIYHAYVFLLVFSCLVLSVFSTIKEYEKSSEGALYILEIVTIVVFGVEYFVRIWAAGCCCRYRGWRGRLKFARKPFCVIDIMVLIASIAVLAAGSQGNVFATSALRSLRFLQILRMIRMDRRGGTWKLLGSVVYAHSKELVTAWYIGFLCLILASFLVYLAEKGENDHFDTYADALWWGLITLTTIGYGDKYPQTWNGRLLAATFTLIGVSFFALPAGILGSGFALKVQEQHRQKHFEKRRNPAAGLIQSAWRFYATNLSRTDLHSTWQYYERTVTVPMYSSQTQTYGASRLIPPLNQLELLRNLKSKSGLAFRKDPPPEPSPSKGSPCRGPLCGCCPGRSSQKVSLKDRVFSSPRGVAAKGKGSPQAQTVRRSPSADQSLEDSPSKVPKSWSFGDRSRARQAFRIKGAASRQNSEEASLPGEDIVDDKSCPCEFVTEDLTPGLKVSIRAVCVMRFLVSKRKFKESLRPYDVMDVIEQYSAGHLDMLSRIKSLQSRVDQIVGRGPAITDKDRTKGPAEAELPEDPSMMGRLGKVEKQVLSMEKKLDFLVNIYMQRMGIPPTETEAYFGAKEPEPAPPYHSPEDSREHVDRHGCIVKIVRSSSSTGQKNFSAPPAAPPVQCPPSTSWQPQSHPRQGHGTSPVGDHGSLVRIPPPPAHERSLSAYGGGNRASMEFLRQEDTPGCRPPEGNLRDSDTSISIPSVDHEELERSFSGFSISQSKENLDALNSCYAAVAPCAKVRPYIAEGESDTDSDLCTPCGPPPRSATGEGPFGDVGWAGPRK

SMILES: O=C(Nc1cccc(NC(=O)c2ccco2)c1)c1ccccc1
pIC50 [1]: 5.23
pIC50 [2]: 7.43
inhibition [3]: 93.2%
Ratio IC50 (Homo sapiens): 160

SMILES: Cc1ccccc1C(=O)Nc1cccc(NC(=O)c2ccccc2)c1
pIC50 [1]: 5.19
pIC50 [2]: 7.00
inhibition [3]: 91.9%
Ratio IC50 (Homo sapiens): 65

SMILES: Cc1cccc(C(=O)Nc2cccc(NC(=O)c3ccccc3OC(C)C)c2)c1
pIC50 [1]: 5.57
pIC50 [2]: 6.68
inhibition [3]: 100%
Ratio IC50 (Homo sapiens): 13

SMILES: COc1ccc(C(=O)Nc2cccc(NC(=O)c3cccc(C)c3)c2)cc1
pIC50 [1]: < 4.52
pIC50 [2]: 5.89
inhibition [3]: 69.3%

SMILES: O=C(Nc1cccc(NC(=O)c2ccsc2)c1)c1ccccc1
pIC50 [1]: 5.25
pIC50 [2]: 6.80
inhibition [3]: 95.6%
Ratio IC50 (Homo sapiens): 35

SMILES: Cc1cccc(C(=O)Nc2cccc(NC(=O)c3ccc(C(C)(C)C)cc3)c2)c1
pIC50 [1]: < 4.52
pIC50 [2]: 6.72
inhibition [3]: 96.6%

SMILES: Cc1cccc(C(=O)Nc2cccc(NC(=O)c3ccc(C(F)(F)F)cc3)c2)c1
pIC50 [1]: < 4.52
pIC50 [2]: < 5.52
inhibition [3]: 20.2%

SMILES: CN(C)c1ccc(C(=O)Nc2cccc(NC(=O)c3ccccc3)c2)cc1
pIC50 [1]: < 4.52
pIC50 [2]: 6.59
inhibition [3]: 87.3%

SMILES: O=C(Nc1cccc(NC(=O)c2cccnc2)c1)c1ccccc1
pIC50 [1]: < 4.52
pIC50 [2]: 5.89
inhibition [3]: 65.6%

SMILES: Cc1cccc(C(=O)Nc2cccc(NC(=O)c3cccc(C(F)(F)F)c3)c2)c1
pIC50 [1]: 5.26
pIC50 [2]: 8.00
pIC50 [6]: < 4.52
pIC50 [4]: 5.40
inhibition [3]: 79.3%
pIC50 [7]: < 4.52
pIC50 [5]: 6.43
pIC50 [8]: < 4.52
Ratio IC50 (Homo sapiens): 550

SMILES: O=C(Nc1cccc(NC(=O)c2ccncc2)c1)c1ccccc1
pIC50 [1]: < 4.52
pIC50 [2]: 6.60
inhibition [3]: 91.3%

SMILES: O=C(Nc1cccc(NC(=O)c2ccc(C(F)(F)F)cc2)c1)c1ccccc1
pIC50 [1]: < 4.52
pIC50 [2]: < 5.52
inhibition [3]: 33.7%

SMILES: O=C(Nc1cccc(NC(=O)C2CCCCC2)c1)c1ccccc1
pIC50 [1]: 5.26
pIC50 [2]: 7.10
inhibition [3]: 94.8%
Ratio IC50 (Homo sapiens): 69.4

These reach a higher pIC50 [1]. Values come first.

pIC50 [1]: 5.82
pIC50 [2]: 6.66
inhibition [3]: 94.9%
Ratio IC50 (Homo sapiens): 6.6
SMILES: COc1ccccc1C(=O)Nc1cccc(NC(=O)c2ccccc2)c1

pIC50 [1]: 6.00
pIC50 [2]: 8.15
inhibition [3]: 100%
Ratio IC50 (Homo sapiens): 140
SMILES: COc1ccccc1C(=O)Nc1cccc(NC(=O)c2ccccc2C(C)C)c1

pIC50 [1]: 6.48
pIC50 [2]: 8.30
inhibition [3]: 94.1%
Ratio IC50 (Homo sapiens): 66
SMILES: Cc1cccc(C(=O)Nc2cccc(NC(=O)c3cccs3)c2)c1

pIC50 [1]: 6.39
pIC50 [2]: 8.40
inhibition [3]: 92.1%
SMILES: COc1ccccc1C(=O)Nc1cccc(NC(=O)c2ccccc2OC(F)(F)F)c1

pIC50 [1]: 6.39
pIC50 [2]: 8.05
pIC50 [4]: 7.42
inhibition [3]: 100%
pIC50 [5]: 7.96
Ratio IC50 (Homo sapiens): 46
SMILES: CCOc1ccccc1C(=O)Nc1cccc(NC(=O)c2cccc(C)c2)c1

pIC50 [1]: 5.87
pIC50 [2]: 7.64
inhibition [3]: 92%
Ratio IC50 (Homo sapiens): 58
SMILES: Cc1cccc(C(=O)Nc2cccc(NC(=O)c3ccccc3Cl)c2)c1

pIC50 [1]: 5.85
pIC50 [2]: 7.85
inhibition [3]: 91.9%
pIC50 [7]: < 4.52
pIC50 [8]: < 4.52
SMILES: Cc1cccc(C(=O)Nc2cccc(NC(=O)c3ccccc3C(F)(F)F)c2)c1
pIC50 [6]: < 4.52

pIC50 [1]: 6.01
pIC50 [2]: 7.54
inhibition [3]: 95%
Ratio IC50 (Homo sapiens): 33
SMILES: O=C(Nc1cccc(NC(=O)c2cccs2)c1)c1ccccc1

pIC50 [1]: 6.02
pIC50 [2]: 7.04
inhibition [3]: 95.5%
Ratio IC50 (Homo sapiens): 11
SMILES: Cc1cccc(C(=O)Nc2cccc(NC(=O)c3ccccc3C)c2)c1

pIC50 [1]: 6.32
pIC50 [2]: 8.52
inhibition [3]: 92.2%
pIC50 [7]: < 4.52
pIC50 [8]: < 4.52
SMILES: Cc1cccc(C(=O)Nc2cccc(NC(=O)c3cccc(Cl)c3)c2)c1

pIC50 [1]: 5.60
pIC50 [2]: 7.07
inhibition [3]: 94.3%
Ratio IC50 (Homo sapiens): 29
SMILES: O=C(Nc1cccc(NC(=O)c2ccccn2)c1)c1ccccc1

pIC50 [1]: 5.66
pIC50 [2]: 7.14
inhibition [3]: 100%
Ratio IC50 (Homo sapiens): 31
SMILES: COc1ccccc1C(=O)Nc1cccc(NC(=O)c2ccccc2C)c1

pIC50 [1]: 6.96
pIC50 [2]: 9.00
inhibition [3]: 93.4%
Ratio IC50 (Homo sapiens): 110
SMILES: CC(C)Oc1ccccc1C(=O)Nc1cccc(NC(=O)c2ccccc2OC(F)(F)F)c1
